Converted amounts (≈) assume the structure as drawn.
What was measured:
HT-29 [1] = assay: Cytotoxicity against human HT-29 cells after 48 hrs by MTT assay; type: functional, cell-based; conditions: HT-29, 48 h
Procedure, shortened: (§1)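 HeLa (3000) or HT29 (12 500 cells/well) grown in DMEM with 10% FBS, 5% CO2, 37 °C; treated with graded concentrations 24 h after seeding, DMSO solvent control, then incubated 48 h before MTT viability read-out; IC50 fitted from duplicate experiments.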

HeLa [2] = assay: Cytotoxicity against human HeLa cells after 48 hrs by MTT assay; type: functional, cell-based; procedure, shortened: as §1
Staphylococcus aureus = assay: Antimicrobial activity against Staphylococcus aureus ATCC 6538 after 24 hrs by broth microdilution method; type: functional; conditions: ATCC 6538, 24 h
Procedure, shortened: (§2)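 Broth microdilution in Mueller–Hinton broth; colony grown 6–8 h at 37 °C, adjusted to 0.5 McFarland then diluted 100-fold as inoculum. Treated 24 h at 37 °C, 150 rpm; 0.02% v/v resazurin added, fluorescence read at ex 530/em 590 nm. Oxacillin (S. aureus) or nalidixic acid (P. aeruginosa) positive controls, MHB-only sterility control; % inhibition relative to solvent control.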

Pseudomonas aeruginosa = assay: Antimicrobial activity against Pseudomonas aeruginosa ATCC 27853 after 24 hrs by broth microdilution method; type: functional; conditions: ATCC 27853, 24 h; procedure, shortened: as §2
[3] = Antifungal activity against Dendryphiella salina assessed as growth inhibition at 625 ug/ml; type: functional; conditions: Paradendryphiella salina
Procedure, shortened: (§3)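 Fungus (Lindra thalassiae, Dendryphiella salina or Fusarium sp.) exposed to sample dissolved in MeOH, serially diluted, added to molten YPM P/S agar; MeOH-only solvent controls plus media-only wells; triplicate wells; 1 mm2 plug of culture transferred per well, 26 °C. Scored when media controls fully covered by hyphae: hyphae-containing squares counted through window screen; % inhibition versus solvent control.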

[4] = Antifungal activity against Dendryphiella salina assessed as growth inhibition at 62.5 ug/ml; type: functional; conditions: Paradendryphiella salina; procedure, shortened: as §3
[5] = Antifungal activity against Dendryphiella salina assessed as growth inhibition at 6.25 ug/ml; type: functional; conditions: Paradendryphiella salina; procedure, shortened: as §3
Lindra thalassiae [6] = assay: Antifungal activity against Lindra thalassiae assessed as growth inhibition at 625 ug/ml; type: functional; conditions: Lindriella thalassiae; read-out: GI; procedure, shortened: as §3
Lindra thalassiae [7] = assay: Antifungal activity against Lindra thalassiae assessed as growth inhibition at 62.5 ug/ml; type: functional; conditions: Lindriella thalassiae; read-out: GI; procedure, shortened: as §3
Lindra thalassiae [8] = assay: Antifungal activity against Lindra thalassiae assessed as growth inhibition at 6.25 ug/ml; type: functional; conditions: Lindriella thalassiae; read-out: GI; procedure, shortened: as §3
Fusarium sp. [9] = assay: Antifungal activity against Fusarium sp. assessed as growth inhibition at 625 ug/ml; type: functional; conditions: read-out: GI; procedure, shortened: as §3
Fusarium sp. [10] = assay: Antifungal activity against Fusarium sp. assessed as growth inhibition at 62.5 ug/ml; type: functional; conditions: read-out: GI; procedure, shortened: as §3
Fusarium sp. [11] = assay: Antifungal activity against Fusarium sp. assessed as growth inhibition at 6.25 ug/ml; type: functional; conditions: read-out: GI; procedure, shortened: as §3
HT-29 [12] = assay: Cytotoxicity against human HT-29 cells after 1 to 48 hrs by MTT assay; type: functional, cell-based
Procedure, shortened: (§4)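 HeLa and HT29 cultured in DMEM with 10% FBS at 37 °C, 5% CO2, exposed to graded concentrations for 1, 3, 6, 12, 24 or 48 h; MTT viability read-out, IC50 at each time point.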

HeLa [13] = assay: Cytotoxicity against human HeLa cells after 1 to 48 hrs by MTT assay; type: functional, cell-based; procedure, shortened: as §4

MIC (Staphylococcus aureus)	MIC (Pseudomonas aeruginosa)	SMILES	IC50 (HT-29 [1])	IC50 (HeLa [2])	growth inhibition (GI) [3]	growth inhibition (GI) [4]	growth inhibition (GI) [5]	inhibition of growth at 625 µg/mL (Lindra thalassiae [6])	inhibition of growth at 62.5 µg/mL (Lindra thalassiae [7])	inhibition of growth at 6.25 µg/mL (Lindra thalassiae [8])	inhibition of growth at 625 µg/mL (Fusarium sp. [9])	inhibition of growth at 62.5 µg/mL (Fusarium sp. [10])	inhibition of growth at 6.25 µg/mL (Fusarium sp. [11])	IC50 (HT-29 [12])	IC50 (HeLa [13])
32 µM (≈ 25.3 µg/mL)	32 µM (≈ 25.3 µg/mL)	C/C1=C/C(=O)OC(C(C)(C)C)CC(O)CCCC(O)CCCC(O)CCCC(O)CCCC(O)CCCC(O)CCCC(O)CCC[C@@H](O)C[C@@H](O)CCC1 (some centres undefined)	0.87 µM	0.87 µM	100%	60%	0%	100%	100%	40%	100%	100%	35%	0.87 µM	0.87 µM
–	–	CC(=O)OC1CCCC(OC(C)=O)CCCC(OC(C)=O)CCCC(OC(C)=O)CCC[C@@H](OC(C)=O)C[C@@H](OC(C)=O)CCC/C(C)=C\C(=O)OC(C(C)(C)C)CC(OC(C)=O)CCCC(OC(C)=O)CCCC(OC(C)=O)CCC1 (some centres undefined)	58 µM	18 µM	–	–	–	–	–	–	–	–	–	–	–
–	–	CC(=O)OC1CCCC(O)CCCC(O)CCCC(O)CCCC(O)CCCC(O)CCC[C@@H](O)C[C@@H](O)CCC/C(C)=C\C(=O)OC(C(C)(C)C)CC(O)CCC1 (some centres undefined)	12 µM	9.9 µM	–	–	–	–	–	–	–	–	–	–	–
> 100 µM	> 100 µM	C[C@@H]1[C@H](O)[C@@H](C)/C=C/C=C/C=C/C=C/C=C/C=C/C=C/[C@H](O[C@@H]2O[C@H](C)[C@@H](O)[C@H](N)[C@@H]2O)C[C@@H]2O[C@](O)(C[C@@H](O)C[C@@H](O)[C@H](O)CC[C@@H](O)C[C@@H](O)CC(=O)O[C@H]1C)C[C@H](O)[C@H]2C(=O)O [AMPHOTERICIN B]	10 µM	10 µM	–	100%	100%	–	21%	0%	–	6%	12%	–	–

Source: ChEMBL document CHEMBL3593174, “Amantelides A and B, Polyhydroxylated Macrolides with Differential Broad-Spectrum Cytotoxicity from a Guamanian Marine Cyanobacterium” (J Nat Prod, 2015)
